Reference: PMC5976253 (Journal of medicinal chemistry, 2018)
“Also recorded” adds a separate entry of the source.

Tests used:
[1] = target: T1, rat UT-A1 (Rattus norvegicus, UniProt Q62668); type: cell-based
T1 sequence (Q62668 1-929): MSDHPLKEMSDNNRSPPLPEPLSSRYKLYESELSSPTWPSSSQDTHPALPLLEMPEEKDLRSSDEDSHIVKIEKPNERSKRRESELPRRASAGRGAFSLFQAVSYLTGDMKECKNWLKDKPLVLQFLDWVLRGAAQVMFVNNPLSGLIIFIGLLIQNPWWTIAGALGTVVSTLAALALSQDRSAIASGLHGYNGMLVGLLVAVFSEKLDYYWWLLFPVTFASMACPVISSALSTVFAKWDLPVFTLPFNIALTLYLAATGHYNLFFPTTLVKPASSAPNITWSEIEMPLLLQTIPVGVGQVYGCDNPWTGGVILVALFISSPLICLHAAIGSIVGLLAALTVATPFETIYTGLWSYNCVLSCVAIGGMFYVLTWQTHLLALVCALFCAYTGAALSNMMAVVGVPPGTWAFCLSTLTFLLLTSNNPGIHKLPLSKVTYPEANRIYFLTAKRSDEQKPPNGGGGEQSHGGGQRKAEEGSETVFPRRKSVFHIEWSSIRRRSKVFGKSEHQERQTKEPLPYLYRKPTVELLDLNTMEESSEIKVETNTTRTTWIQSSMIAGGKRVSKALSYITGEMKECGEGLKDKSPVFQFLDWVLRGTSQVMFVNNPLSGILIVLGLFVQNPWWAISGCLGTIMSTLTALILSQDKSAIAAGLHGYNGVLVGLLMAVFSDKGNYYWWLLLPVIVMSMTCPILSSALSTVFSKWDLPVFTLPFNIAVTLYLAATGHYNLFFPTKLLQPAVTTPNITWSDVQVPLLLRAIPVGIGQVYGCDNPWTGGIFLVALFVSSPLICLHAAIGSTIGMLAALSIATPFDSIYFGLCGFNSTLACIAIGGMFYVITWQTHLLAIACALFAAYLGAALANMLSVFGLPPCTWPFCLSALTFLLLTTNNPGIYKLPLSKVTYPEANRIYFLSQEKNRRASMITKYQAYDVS
Method in brief: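 MDCK cells co-expressing rat UT-A1, AQP1 and YFP were used, selecting a clone with bright YFP and relatively low AQP1. Urea transport was read by plate-reader fluorescence, referenced to DMSO (0%) and phloretin (100%). Concentration–inhibition data are mean ± SEM, n = 3. For reversibility, cells were preincubated with 0.5 µM compound and PBS-washed before assay. For kinetics, 0.5 µM was added at varied times before assay. Urea gradients were 200, 400 and 800 mM.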

[2] = tested on: rats; experiment: Diuretic studies in rats; type: in vivo; settings: rat, 4 mg/kg intravenous, compared with pretreatment
Method in brief: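 Male Wistar rats (250–300 g), acclimated individually in metabolic cages for 3 days (6 h/day), with food and water ad libitum. Spontaneously voided urine was collected for 3 h. Test compound or vehicle was then given IV via catheter at 4 mg/kg in saline with 20% dimethylacetamide and 1.28 mg/mL NaOH, and urine was collected for a further 3 h. Read-outs were volume and freezing-point osmolality; mean ± SEM, n = 4; paired t-test versus −3 to 0 h.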

[3] = Rat pharmacokinetics; type: in vivo; settings: 4 mg/kg intravenous
Method in brief: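 Tail-vein blood was taken at 15, 30, 60, 120 and 180 min, serum separated, and urine collected in metabolic cages for 3 h; samples were stored at −20 °C. LC/MS (ESI positive) quantified compound against standards spiked into control rat urine and plasma.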

[4] = target: T2, rat UT-B (Rattus norvegicus, UniProt P97689); experiment: UT-B inhibition, erythrocyte lysis assay; type: cell-based
T2 sequence (P97689 1-384): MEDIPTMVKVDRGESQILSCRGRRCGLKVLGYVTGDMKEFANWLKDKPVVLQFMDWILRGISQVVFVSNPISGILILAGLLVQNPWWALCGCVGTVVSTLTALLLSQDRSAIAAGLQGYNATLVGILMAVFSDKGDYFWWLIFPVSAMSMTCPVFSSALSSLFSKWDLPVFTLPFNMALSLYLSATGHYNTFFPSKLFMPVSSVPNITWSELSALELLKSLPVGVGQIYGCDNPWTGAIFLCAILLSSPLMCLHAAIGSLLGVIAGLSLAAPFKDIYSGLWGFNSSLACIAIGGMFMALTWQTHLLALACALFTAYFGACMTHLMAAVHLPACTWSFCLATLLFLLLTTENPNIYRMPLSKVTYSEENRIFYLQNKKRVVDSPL
Method in brief: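 Rat whole blood was diluted to ~1.5% hematocrit in PBS with 1.25 M acetamide and 5 mM glucose, then incubated 15 min with test compound. Suspension was added rapidly to wells and mixed vigorously, and lysis was read as absorbance at 710 nm. Controls were isosmolar buffer (nonlysed) and 0.7 mM phloretin (lysed), with % lysis normalized between them; mean ± SEM, n = 3.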

Compound	UT-A1 inhibition (in words) [1]	UT-B inhibition (in words) [4]	also measured
COc1ccc(Cl)cc1S(=O)(=O)Nc1ccc(Oc2nc3cc(Cl)c(Cl)cc3n3cnnc23)cc1 [8bi]	inactive	–	–
CCCc1nnc2c(Oc3ccc(NS(=O)(=O)c4cc(Cl)ccc4OC)cc3)nc3cc(F)c(F)cc3n12 [8bl]	–	–	3 h urine volume [2]: marked diuresis; also recorded: significantly increased; urine osmolality [2]: reduced urinary osmolality; serum concentration ([3]; for 3 h): greater than 2 µM; urine concentration ([3]; urine collected for 3 h): 6 to 8 µM
COC(=O)c1sc2nc3c(cc2c1N)CN(Cc1ccccc1)CC3 [compound 4]	low potency	–	–
COc1ccc(-c2cccc(-c3ccn(Cc4csc(C)n4)n3)c2)nn1 [compound 2]	–	little UT-B inhibition	–
COc1ccc(Cl)cc1S(=O)(=O)Nc1ccc(Oc2nc3ccccc3n3c(C)nnc23)cc1 [8an]	inactive	–	–
CCCc1nnc2c(Oc3ccc(NS(=O)(=O)c4cc(Cl)ccc4OC)cc3)nc3ccccc3n12 [8ay]	–	–	Reversibility of UT-A1 inhibition ([1]; 0.5 µM for 15 min followed by washing): fully reversed; half-time for UT-A1 inhibition ([1]; after addition of 0.5 µM compound): ~ 2 min; IC50 for UT-A1 at different urea concentration gradients (inhibition mechanism) ([1]; urea 200, 400 and 800 mM): similar
O=C(Nc1ccon1)c1cc(-c2ccccc2)nc2ccccc12 [compound 3]	–	little UT-B inhibition	–
CC(=O)Nc1ccc(-c2noc(C3CCCN(C(=O)c4ccccc4F)C3)n2)cc1 (stereo not shown) [compound 1]	–	little UT-B inhibition	–
COc1ccc(Cl)c(S(=O)(=O)Nc2ccc(Nc3nc4ccccc4n4cnnc34)cc2)c1 [8am]	inactive	–	–
COc1ccc(Cl)c(S(=O)(=O)Nc2ccc(Oc3nc4ccccc4n4cnnc34)cc2)c1 [8ag]	inactive	–	–
COc1ccc(Cl)cc1S(=O)(=O)Nc1ccc(Oc2nc3ccccc3n3cnnc23)cc1 [8aa, N-(4-([1,2,4]Triazolo[4,3-a]quinoxalin-4-yloxy)-phenyl)-5-chloro-2-methoxybenzenesulfonamide]	–	modest activity	–
